The results in this text go back to ChEMBL document CHEMBL4411315, “Discovery of Novel Dual Histone Deacetylase and Mammalian Target of Rapamycin Target Inhibitors as a Promising Strategy for Cancer Therapy” (J Med Chem, 2019).

Calls of active or inactive are those of the source. The rule behind the calls is not given here.

Data set [1] relates to MV4-11. The data set can be described thus: Induction of apoptosis in human MV4-11 cells assessed as viable cells at 80 nM after 48 hrs by Annexin V-FITC/propidium iodide staining-based flow cytometric analysis (reference value: 84.1%). Format: functional. The settings on record: MV4-11, 48 h, read-out: Activity.
For data set [2], the system named is MM1.S. The data set can be described thus: Induction of apoptosis in human MM1S cells assessed as viable cells at 160 nM after 48 hrs by Annexin V-FITC/propidium iodide staining-based flow cytometric analysis (reference value: 98.9%). Format: functional. The settings on record: read-out: Activity.
Data set [3] can be described thus: Toxicity against NOD/SCID mouse xenografted with human MV4-11 cells assessed as mouse survival at 10 mg/kg, iv administered every 2 days for 6 days. Type of data set: organism-based. The conditions noted are these: in vivo. In short, it runs like this: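 MV4-11 cells (10^7 in 100 μL serum-free IMDM) were injected s.c. into the right flank of female NOD/SCID mice aged 5-6 weeks. Groups of 6 were randomised at 100-200 mm3. Dosing was i.v. every 2 days in physiological saline containing 2.5% DMSO and 10% cyclodextrin, pH 9. Tumours were measured by caliper every 2 days. Survivors were counted.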

Another data set concerns the target Histone deacetylase 11 (Homo sapiens, UniProt Q96DB2). The data set can be described thus: Inhibition of recombinant full length N-terminal GST-tagged human HDAC11 expressed in baculovirus expression system using Ac-peptide-AMC as substrate preincubated for 15 mins followed by substrate addition and measured after 1 hr by fluorescence assay.
Data set [4] concerns MM1.S. The data set can be described thus: Induction of apoptosis in human MM1S cells assessed as viable cells at 10 nM after 48 hrs by Annexin V-FITC/propidium iodide staining-based flow cytometric analysis (reference value: 98.9%). Format: functional. The settings on record: read-out: Activity.
For data set [5], the system named is MM1.S. The data set can be described thus: Induction of apoptosis in human MM1S cells assessed as early apoptotic cells at 40 nM after 48 hrs by Annexin V-FITC/propidium iodide staining-based flow cytometric analysis (reference value: 0.38%). Type of data set: functional.
Data set [6] has as its system MV4-11. Briefly: Induction of apoptosis in human MV4-11 cells assessed as late apoptotic cells at 10 nM after 48 hrs by Annexin V-FITC/propidium iodide staining-based flow cytometric analysis (reference value: 5.03%). Format: functional.
For data set [7], the system named is MM1.S. The data set can be described thus: Antitumor activity against human MM1S cells xenografted in NOD/SCID mouse assessed as tumor growth inhibition at 10 mg/kg, iv administered every 2 days for 5 days and measured every 2 days post last dose by caliper method relative to control. Format: functional. The conditions noted are these: read-out: TGI. In short, it runs like this:
(§1)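 MM1S xenografts were made with 10^7 cells in 100 μL serum-free RPMI 1640, injected s.c. into the right flank of female NOD/SCID mice aged 5-6 weeks. Mice were randomized at 100-200 mm3, 6 per group. Dosing was i.v. every 2 days in saline with 2.5% DMSO and 10% cyclodextrin at pH 9. Tumours were measured by caliper every 2 days (volume = length × width² × 0.5) and weighed at the end.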

The test system of data set [8] is MV4-11. The data set can be described thus: Induction of apoptosis in human MV4-11 cells assessed as viable cells at 20 nM after 48 hrs by Annexin V-FITC/propidium iodide staining-based flow cytometric analysis (reference value: 84.1%). Type of data set: functional. The conditions noted are these: MV4-11, 48 h, read-out: Activity.
In data set [9] the test system is MM1.S. Briefly: Induction of apoptosis in human MM1S cells assessed as viable cells at 320 nM after 48 hrs by Annexin V-FITC/propidium iodide staining-based flow cytometric analysis (reference value: 98.9%). Format: functional. The settings on record: read-out: Activity.
The nature of data set [10]: Toxicity against NOD/SCID mouse xenografted with human MM1S cells assessed as effect on body weight at 20 mg/kg, iv administered every 2 days for 5 days. Format: organism-based. The settings on record: in vivo. In short, it runs like this: (§2)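 Female NOD/SCID mice, 5-6 weeks old, received 10^7 MM1S cells in 100 μL serum-free RPMI 1640 s.c. into the right flank. At 100-200 mm3 tumours they were randomised, 6 mice per group. Tumours were measured by caliper every 2 days. At the end, tumours were excised and weighed. Survivors are reported per group.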

Data set [11] addresses T1, Serine/threonine-protein kinase mTOR (Homo sapiens, UniProt P42345). The data set can be described thus: Inhibition of mTOR in human MV4-11 cells assessed as decrease in 4EBP1 phosphorylation at ser 65 residues at 0.01 to 10 uM after 24 hrs by Western blot analysis. Format: cell-based. In short, it runs like this:
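Treatment of MV4-11 cells lasted 24 h at 0.01, 0.1, 1 and 10 μM. Lysis in RIPA buffer and BCA quantitation, then 30 μg protein by SDS-PAGE, PVDF transfer, 5% milk block, primary antibody overnight at 4 °C, HRP secondary 1 h and ECL detection. p-p70S6K (T389), p-4EBP1 (S65), p-Akt (S473) and p-ERK were probed.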

Data set [12] relates to MM1.S. Briefly: Cell cycle arrest in human MM1S cells assessed as accumulation at S phase at 10 nM after 24 hrs by propidium iodide/RNase staining-based FACS analysis (reference value: 24.49%). Format: functional.
The test system of a further data set is Raji. Briefly: Antiproliferative activity against human Raji cells after 72 hrs by MTT assay. Format: functional, cell-based. In short, it runs like this:
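Log-phase cells were plated at 10000-15000 per well and exposed to serial concentrations after 24 h for 72 h. Read-out was MTT for 1-3 h, then 20% SDS overnight and absorbance at 570 nm. IC50 was calculated from growth versus untreated control, as mean ± SEM of at least three independent experiments.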

The subject of data set [13] is MM1.S. Briefly: Induction of apoptosis in human MM1S cells assessed as necrotic cells at 20 nM after 48 hrs by Annexin V-FITC/propidium iodide staining-based flow cytometric analysis (reference value: 0.32%). Type of data set: functional.
Data set [14] deals with MM1.S. Briefly: Induction of apoptosis in human MM1S cells assessed as late apoptotic cells at 80 nM after 48 hrs by Annexin V-FITC/propidium iodide staining-based flow cytometric analysis (reference value: 0.42%). Type of data set: functional.
The target of data set [15] is T1, Serine/threonine-protein kinase mTOR. The data set can be described thus: Inhibition of recombinant N-terminal FLAG-tagged human mTOR (1362 to end residues) using ULight-4E-BP1 (Thr37/46) peptide as substrate after 1 hr by fluorescence assay. In short, it runs like this: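 mTOR enzyme, ATP, compound and ULight-4E-BP1 (Thr37/46) peptide in kinase buffer were incubated 1 h at room temperature. EDTA quench plus Eu-anti-phospho-4E-BP1 antibody was added and equilibrated 1 h. TR-FRET was read at excitation 320 or 340 nm and emission 665 nm. Curves were fitted, and values are means of at least two experiments.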

Data set [16] concerns MM1.S. The data set can be described thus: Cell cycle arrest in human MM1S cells assessed as accumulation at G0/G1 phase at 1.25 nM after 24 hrs by propidium iodide/RNase staining-based FACS analysis (reference value: 49.22%). Format: functional.
Data set [17] in a line: Toxicity against NOD/SCID mouse xenografted with human MM1S cells assessed as effect on body weight at 10 mg/kg, iv administered every 2 days for 5 days. The conditions noted are these: in vivo. Format: organism-based. In short, it runs like this:
as §2

Data set [18] concerns MV4-11. The data set can be described thus: Induction of apoptosis in human MV4-11 cells assessed as early apoptotic cells at 80 nM after 48 hrs by Annexin V-FITC/propidium iodide staining-based flow cytometric analysis (reference value: 10.7%). Type of data set: functional.
For data set [19], the system named is MM1.S. Briefly: Cell cycle arrest in human MM1S cells assessed as accumulation at G2/M phase at 10 nM after 24 hrs by propidium iodide/RNase staining-based FACS analysis (reference value: 26.29%). Type of data set: functional.
Data set [20] concerns MM1.S. Briefly: Antitumor activity against human MM1S cells xenografted in NOD/SCID mouse assessed as tumor growth inhibition at 20 mg/kg, iv administered every 2 days for 5 days and measured every 2 days post last dose by caliper method relative to control. Type of data set: functional. The settings on record: read-out: TGI. In short, it runs like this:
as §1

For data set [21], the system named is MV4-11. The data set can be described thus: Induction of apoptosis in human MV4-11 cells assessed as necrotic cells at 320 nM after 48 hrs by Annexin V-FITC/propidium iodide staining-based flow cytometric analysis (reference value: 0.17%). Format: functional.

Histone deacetylase 11, sequence (Q96DB2 whole entry): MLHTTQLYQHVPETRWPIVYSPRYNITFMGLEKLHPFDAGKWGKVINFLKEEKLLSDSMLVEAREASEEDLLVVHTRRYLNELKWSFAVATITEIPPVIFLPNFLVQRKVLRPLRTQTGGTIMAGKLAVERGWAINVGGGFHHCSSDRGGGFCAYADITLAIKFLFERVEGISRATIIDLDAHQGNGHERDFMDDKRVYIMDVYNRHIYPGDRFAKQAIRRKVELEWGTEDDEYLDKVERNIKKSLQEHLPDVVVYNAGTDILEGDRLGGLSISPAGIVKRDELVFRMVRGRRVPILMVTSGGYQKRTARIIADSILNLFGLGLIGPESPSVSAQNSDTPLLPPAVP

Consider `C[C@@H]1CN(C(=O)Nc2ccc(-c3nc(N4CCOCC4)c4cnn(CCCCCCC(=O)NO)c4n3)cc2)CCO1`, for which, in the data set with MV4-11 [1], the viability at 0.08 µM is 4.09%. Further, in the data set on MM1.S [2], the viability at 0.16 µM stood at 13.8%. The Activity result is “Non-Toxic” in [3]; 4.81% in the data set with MM1.S [5]; 9.91% in the data set on MV4-11 [6]; “Non-Toxic” in data set [10]; 12.6% with MM1.S [12]; 1.05% in the data set with MM1.S [13]. Besides, the Activity in the data set on MM1.S [14] was 40.5%; in the data set on MM1.S [16], 53.85%; in data set [17] it was “Non-Toxic”; in the data set on MV4-11 [18], 37.6%; in the data set on MM1.S [19] it was 20.43%; with MV4-11 [21] it was 1.62%. In addition, the IC50 was greater than 1000 nM at Histone deacetylase 11, 1.9 nM with Raji and 1.2 nM in data set [15]. Also, the viability at 0.01 µM in the data set on MM1.S [4] was found to be 95.1%. The inhibition in vivo at 10 mg/kg in the data set on MM1.S [7] came out at 48.1%. In the data set on MV4-11 [8], the viability at 0.02 µM worked out at 20.6%. Besides, the viability at 0.32 µM with MM1.S [9] was found to be 3.68%. For the same compound, in data set [11], the inhibition result is “Active”. In addition, the inhibition in vivo at 20 mg/kg in the data set with MM1.S [20] came out at 72.5%.
